Laboratory results: ChEMBL document CHEMBL1124748, “Preparation of triazolo[1,5-c]pyrimidines as potential antiasthma agents” (J Med Chem, 1990)
pIC50: −log10 of the molar value.

How the values were obtained:
[1] = Antiasthmatic activity against the immunoglobulin E (IgE) antigen using the human basophil asthma model.; type: functional
Procedure, shortened: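 Leukocytes washed and resuspended in pH 7.4 buffer (25 mM PIPES, 110 mM NaCl, 5 mM KCl, 0.6 mM CaCl2, 1.0 mM MgCl2, 0.03% HSA). Cells preincubated with drug 10 min at 37 °C, then incubated 1 h at 37 °C with shaking. Histamine in HClO4-treated supernatants measured fluorometrically against lysed-cell totals. Triplicates, controls sextuplicate. IC50 from linear regression of percent release.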

[2] = test system: Mus musculus; experiment: Effective dose (ip) evaluated by Passive cutaneous anaphylaxis test (PCA) by injecting IgE serum intradermally in mice
[3] = Antiasthmatic activity against the immunoglobulin E (IgE) antigen using the human basophil asthma model; I = Inactive at 48 uM; type: functional

| Structure (SMILES) | pIC50 [1] | ED50 [2] | IC50 [3] |
| --- | --- | --- | --- |
| Nc1nc2ccnc(-c3cccc(C(F)(F)F)c3)n2n1 | 5.66 | 166 mg/kg |  |
| C[n+]1cccc(-c2nccc3nc(N)nn23)c1.[I-] |  |  | Not Active |
| CC(=O)Nc1nc2c(C)cnc(-c3cccc([N+](=O)[O-])c3)n2n1 | 4.96 |  |  |
| Cc1ccc(S(=O)(=O)Nc2cccc(-c3nccc4nc(N)nn34)c2)cc1 | 5.82 |  |  |
| Nc1nc2ccnc(-c3ccc(C(F)(F)F)cc3)n2n1 |  |  | Not Active |
| Nc1nc2ccnc(-c3cccc(F)c3)n2n1 |  |  | Not Active |
| CN(C)/C=N/c1nc2ccnc(-c3cccc(C(F)(F)F)c3)n2n1 |  |  | Not Active |
| FC(F)(F)c1cccc(-c2nccc3ncnn23)c1 |  |  | Not Active |
| Nc1nc2ccnc(-c3cccc(C(=O)O)c3)n2n1 |  |  | Not Active |
| Cc1cnc(-c2ccc(C(F)(F)F)cc2)n2nc(N)nc12 |  |  | Not Active |
| CC(=O)Nc1nc2c(C)cnc(-c3cccc(N)c3)n2n1 |  |  | Not Active |
| FC(F)(F)c1cccc(-c2nccc3nc(NCC4CO4)nn23)c1 (stereo unspecified) |  |  | Not Active |
| CC(=O)Nc1nc2ccnc(-c3cccc([N+](=O)[O-])c3)n2n1 |  |  | Not Active |
| Nc1nc2ccnc(-c3cccc(Br)c3)n2n1 | 5.43 | 142 mg/kg |  |
| Cc1cnc(-c2cccc([N+](=O)[O-])c2)n2nc(Cl)nc12 |  |  | Not Active |
| Nc1nc2ccnc(-c3cccs3)n2n1 |  |  | Not Active |
| Nc1nc2ccnc(-c3ccccc3F)n2n1 |  | 218 mg/kg | Not Active |
| Cc1cccnc1-c1nccc2nc(N)nn12 |  |  | Not Active |
| Nc1nc2ccnc(-c3cccc(CO)c3)n2n1 |  |  | Not Active |
| CC(=O)Nc1nc2c(C)cnc(-c3cccc(NS(=O)(=O)c4ccc(C)cc4)c3)n2n1 | 4.29 |  |  |
| Cc1cnc(-c2cccc(C(F)(F)F)c2)n2nc(N)nc12 | 5.25 |  |  |

| Structure (SMILES) | pIC50 [1] | ED50 [2] | IC50 [3] |
| --- | --- | --- | --- |
| Nc1nc2ccnc(-c3cc(C(F)(F)F)cc(C(F)(F)F)c3)n2n1 | 6.15 |  |  |
| Nc1nc2ccnc(-c3cc[n+]([O-])cc3)n2n1 | 5.25 |  |  |
| Cc1cnccc1-c1nccc2nc(N)nn12 | 5.60 |  |  |
| Cc1cnc(-c2cccc([N+](=O)[O-])c2)n2nc(N)nc12 | 5.06 |  |  |
| CCCc1c(C)nc(-c2cccc(C(F)(F)F)c2)n2nc(N)nc12 |  |  | Not Active |
| Nc1nc2ccnc(-c3cccc(C(Cl)Cl)c3)n2n1 | 6.00 |  |  |
| CC(=O)Nc1nc2ccnc(-c3cccc(NS(=O)(=O)c4ccc(C)cc4)c3)n2n1 | 5.80 |  |  |
| CN(C)c1nc2ccnc(-c3cccc(C(F)(F)F)c3)n2n1 |  |  | Not Active |
| Nc1nc2cc(C(F)(F)F)nc(-c3cccc(C(F)(F)F)c3)n2n1 |  |  | Not Active |
| Nc1nc2ccnc(-c3cccc([N+](=O)[O-])c3)n2n1 | 5.42 |  |  |
| CCOC(=O)CNc1nc2ccnc(-c3cccc(C(F)(F)F)c3)n2n1 |  |  | Not Active |
| CNc1cccc(-c2ncc(C)c3nc(NC)nn23)c1 |  |  | Not Active |
| Cc1cc2nc(N)nn2c(-c2ccc(C(F)(F)F)cc2)n1 |  |  | Not Active |
| CCOC(=O)c1cccc(-c2nccc3nc(N)nn23)c1 | 4.94 |  |  |
| Nc1nc2ccnc(-c3ccccc3)n2n1 |  |  | Not Active |
| Cc1cnc(-c2ccccc2)n2nc(N)nc12 |  |  | Not Active |
| Nc1nc2ccnc(-c3cc(Cl)cc(Cl)c3)n2n1 |  |  | Not Active |
| Nc1nc2ccnc(-c3cccnc3)n2n1 | 4.85 |  |  |
| CNc1nc2ccnc(-c3cccc(C(F)(F)F)c3)n2n1 | 4.99 |  |  |
| Nc1nc2ccnc(-c3cccc(OC(F)F)c3)n2n1 | 5.47 | 138 mg/kg |  |
| OC(CCl)CNc1nc2ccnc(-c3cccc(C(F)(F)F)c3)n2n1 (stereo unspecified) | 5.03 |  |  |

| Structure (SMILES) | pIC50 [1] | ED50 [2] | IC50 [3] |
| --- | --- | --- | --- |
| CC(=O)Nc1nc2ccnc(-c3cccc(C(F)(F)F)c3)n2n1 | 4.70 |  |  |
| Nc1nc2ccnc(-c3cccc(Cl)c3)n2n1 | 5.37 |  |  |
| Cc1cnc(-c2cccc([N+](=O)[O-])c2)n2nc(N3CCOCC3)nc12 |  |  | Not Active |
| CCCc1cc2nc(N)nn2c(-c2cccc(C(F)(F)F)c2)n1 |  |  | Not Active |
| CCOC(=O)c1ccc(-c2nccc3nc(N)nn23)cc1 | 4.78 |  |  |
| Nc1nc2ccnc(-c3ccc(F)cc3)n2n1 | 4.50 | 178 mg/kg |  |
| Nc1nc2ccnc(Cc3cccc(C(F)(F)F)c3)n2n1 |  | 178 mg/kg | Not Active |
| Cc1cc2nc(N)nn2c(-c2cccc(C(F)(F)F)c2)n1 |  |  | Not Active |
| CCOC(=O)CN(C(C)=O)c1nc2ccnc(-c3cccc(C(F)(F)F)c3)n2n1 |  |  | Not Active |
| Nc1nc2ccnc(-c3ccncc3)n2n1 | 4.74 | 14 mg/kg |  |
| Nc1nc2ccnc(-c3cccc(C=O)c3)n2n1 | 6.15 |  |  |
| Nc1nc2ccnc(-c3ccc[n+]([O-])c3)n2n1 |  |  | Not Active |
| Cc1ccc(S(=O)(=O)Nc2cccc(-c3ncc(C)c4nc(N)nn34)c2)cc1 |  |  | Not Active |
| C#Cc1cccc(-c2nccc3nc(N)nn23)c1 | 4.90 |  |  |
| CN(C)C(=O)c1cccc(-c2nccc3nc(N)nn23)c1 | 5.46 |  |  |
| CC(=O)N(C)c1nc2ccnc(-c3cccc(C(F)(F)F)c3)n2n1 |  |  | Not Active |
| Cc1cnc(-c2cccc(N)c2)n2nc(N)nc12 |  |  | Not Active |
| Nc1nc2ccnc(-c3ccccn3)n2n1 |  |  | Not Active |
| Cc1cccc(-c2nccc3nc(N)nn23)c1 | 5.26 |  |  |
| O=C(O)c1cc(=O)c2c(OCC(O)COc3cccc4oc(C(=O)O)cc(=O)c34)cccc2o1 [CROMOLYN SODIUM] | 3.00 |  |  |
| Cn1c(=O)c2nc[nH]c2n(C)c1=O.O [THEOPHYLLINE] | 3.51 | 140 mg/kg |  |
